# The source made the active and inactive calls. No cut-off for these calls is given here.
# What was measured:
# [1] = Clearance in Wistar rat at 1 mg/kg, iv by LC-MS/MS analysis; format: ADME, organism-based; details: in vivo
# Outline: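 Fasted male Wistar rats dosed i.v. in water for injection at 2 mL/kg. Clearance and half-life derived from the i.v. plasma profile.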
# [2] = Metabolic stability in rat hepatocytes after 30 mins by LC-MS/MS analysis; format: ADME, cell-based, Hepatocyte; details: read-out: Stability
# [3] = Fraction unbound in human plasma at 1 uM by equilibrium dialysis; format: ADME, cell-free
# Outline: (§1)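 Rapid equilibrium dialysis of fresh rat, dog or human plasma at a compound concentration of 1.0 µM. Unbound fraction reported as a percentage.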
# Bone marrow cell = assay: Clastogenic activity in micronucleus of mouse bone marrow cells; format: toxicity, cell-based
# [4] = Apparent permeability across apical to basolateral side in human Caco2 cells at 10 uM; format: ADME, cell-based; details: Caco-2
# Outline: (§2)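 Caco-2 monolayers; bidirectional permeability measured at 10 µM, with and without the P-gp inhibitor verapamil.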
# [5] = Partition coefficient, log P of the compound; format: physicochemical; details: octanol/water
# [6] = Lipophilicity, log D of the compound at pH 7.4; format: physicochemical; details: buffer
# [7] = Dissociation constant, pKa1 of the compound by potentiometric titration assay; format: physicochemical
# Cytochrome P450 2E1 = Cytochrome P450 2E1 (Homo sapiens, UniProt P05181); assay: Inhibition of CYP2E1 (unknown origin); format: ADME
# [8] = Fraction unbound in dog plasma at 1 uM by equilibrium dialysis; format: ADME, cell-free, Canis lupus familiaris; outline: as §1
# [9] = Mutagenicity in Salmonella typhimurium TA100 in absence of metabolic activation by Ames test; format: toxicity; details: salmonella enterica subsp. enterica serovar typhimurium
# Outline: (§3)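 Reverse-mutation test in Salmonella typhimurium TA1537, TA1535, TA98 and TA100 and in E. coli WP2 uvrA, run with and without metabolic activation.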
# Rattus norvegicus [10] = assay: Induction of wake promoting activity in orexin-B-saporin lesioned Wistar rat assessed as increase in wake time at 10 to 30 mg/kg, po dosed 15 mins before start of dark phase; format: functional, organism-based
# Outline: (§4)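 Rats carried epidural frontal-cortex EEG screws, nuchal EMG leads, and bilateral lateral hypothalamic orexin-B-saporin (490 ng/0.8 µl). After at least 3 weeks' recovery, they were dosed 15 min before lights-off in a crossover design with a 1-week washout. Wake, NREM and REM time was totalled over 3 h. DREM was scored as REM after ≥60 s wake. Dunnett's test was used.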
# Rattus norvegicus [11] = assay: In vivo receptor occupancy at histamine 3 receptor in Wistar rat frontal cortex at 1 to 3 mg/kg, po after measured after 4 to 6 hrs by LC-MS/MS analysis relative to control; format: functional
# [12] = Mutagenicity in Salmonella typhimurium TA98 in absence of metabolic activation by Ames test; format: toxicity; details: salmonella enterica subsp. enterica serovar typhimurium
# [13] = Oral bioavailability in Beagle dog at 3 mg/kg by LC-MS/MS analysis; format: ADME, organism-based, Canis lupus familiaris; details: in vivo
# Rattus norvegicus [14] = assay: Induction of wake promoting activity in orexin-B-saporin lesioned Wistar rat assessed as decrease in number of direct REM sleep onset episodes at 10 to 30 mg/kg, po dosed 15 mins before start of dark phase; format: functional, organism-based; outline: as §4
# [15] = Fraction unbound in rat brain at 1 uM by equilibrium dialysis; format: ADME, tissue-based
# Cytochrome P450 3A4 = Cytochrome P450 3A4 (Homo sapiens, UniProt P08684); assay: Inhibition of CYP3A4 in human liver microsomes using midazolam as substrate after 2 mins by LC-MS/MS analysis; format: ADME
# Rattus norvegicus [16] = assay: Effect on locomotor activity in Wistar rat up to 100 mg/kg, po by open field test; format: ADME, organism-based; details: in vivo
# Cytochrome P450 2A6 = biological target: T1, Cytochrome P450 2A6 (Homo sapiens, UniProt P11509); assay: Inhibition of CYP2A6 (unknown origin); format: ADME
# T1 sequence (P11509 whole entry): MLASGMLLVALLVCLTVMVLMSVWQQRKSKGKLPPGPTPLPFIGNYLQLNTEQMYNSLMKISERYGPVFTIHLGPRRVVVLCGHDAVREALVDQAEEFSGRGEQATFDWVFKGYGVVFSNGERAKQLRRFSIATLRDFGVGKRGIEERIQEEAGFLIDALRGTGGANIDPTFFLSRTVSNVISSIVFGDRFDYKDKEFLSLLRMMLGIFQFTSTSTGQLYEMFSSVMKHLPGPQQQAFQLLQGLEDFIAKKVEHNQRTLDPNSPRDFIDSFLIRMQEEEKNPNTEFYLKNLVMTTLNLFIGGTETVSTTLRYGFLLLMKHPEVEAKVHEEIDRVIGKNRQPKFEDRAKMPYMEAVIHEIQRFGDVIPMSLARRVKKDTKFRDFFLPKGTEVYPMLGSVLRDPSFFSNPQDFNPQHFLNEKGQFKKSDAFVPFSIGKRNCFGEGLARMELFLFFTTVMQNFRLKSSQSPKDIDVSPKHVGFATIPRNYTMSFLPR
# [17] = Mutagenicity in Salmonella typhimurium TA1535 in absence of metabolic activation by Ames test; format: toxicity; details: salmonella enterica subsp. enterica serovar typhimurium
# [18] = Ratio of drug uptake in Wistar rat brain to plasma at 3 mg/kg, po by LC-MS/MS analysis; format: ADME, organism-based; details: brain and plasma, read-out: BPR
# Outline: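 Fasted male Wistar rats were dosed orally with water for injection as the vehicle. Total brain and plasma concentrations were measured at 1 h after dosing and expressed as a ratio.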
# [19] = Mutagenicity in Salmonella typhimurium TA100 in presence of metabolic activation by Ames test; format: toxicity; details: salmonella enterica subsp. enterica serovar typhimurium; outline: as §3
# [20] = Mutagenicity in Salmonella typhimurium TA1537 in presence of metabolic activation by Ames test; format: toxicity; details: salmonella enterica subsp. enterica serovar typhimurium
# [21] = biological target: Voltage-gated inwardly rectifying potassium channel KCNH2 (Homo sapiens, UniProt Q12809); assay: Inhibition of human ERG expressed in HEK293 cells by whole-cell patch clamp assay; format: cell-based
# [22] = Respiratory toxicity in Wistar rat up to 90 mg/kg, po; format: organism-based; details: in vivo
# Outline: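 Respiratory safety was evaluated in rats given single oral doses of 10, 30 and 90 mg/kg.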
# [23] = Metabolic stability in human liver microsomes in presence of NADPH after 30 mins by LC-MS/MS analysis; format: ADME, Microsome; details: read-out: Stability
# [24] = AUC (0 to 24 hrs) in Wistar rat at 3 mg/kg, po by LC-MS/MS analysis; format: ADME, organism-based; design: dose 3 mg/kg, time < 24 hr, route oral; details: in vivo
# Outline: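 Fasted male Wistar rats; compound in water for injection, given i.v. (2 mL/kg) or p.o. (10 mL/kg). Plasma exposure measured as AUC0-24hr.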
# [25] = Apparent permeability across basolateral to apical side in human Caco2 cells at 10 uM; format: ADME, cell-based; details: Caco-2; outline: as §2
# [26] = Fraction unbound in rat plasma at 1 uM by equilibrium dialysis; format: ADME, cell-free; outline: as §1
# Rattus norvegicus [27] = assay: In vivo receptor occupancy at histamine 3 receptor in po dosed Wistar rat frontal cortex after 1 to 24 hrs by LC-MS/MS analysis; format: functional
# [28] = Solubility in water; format: physicochemical
# Chain of Cytochrome P450 3A4 (P08684 whole entry): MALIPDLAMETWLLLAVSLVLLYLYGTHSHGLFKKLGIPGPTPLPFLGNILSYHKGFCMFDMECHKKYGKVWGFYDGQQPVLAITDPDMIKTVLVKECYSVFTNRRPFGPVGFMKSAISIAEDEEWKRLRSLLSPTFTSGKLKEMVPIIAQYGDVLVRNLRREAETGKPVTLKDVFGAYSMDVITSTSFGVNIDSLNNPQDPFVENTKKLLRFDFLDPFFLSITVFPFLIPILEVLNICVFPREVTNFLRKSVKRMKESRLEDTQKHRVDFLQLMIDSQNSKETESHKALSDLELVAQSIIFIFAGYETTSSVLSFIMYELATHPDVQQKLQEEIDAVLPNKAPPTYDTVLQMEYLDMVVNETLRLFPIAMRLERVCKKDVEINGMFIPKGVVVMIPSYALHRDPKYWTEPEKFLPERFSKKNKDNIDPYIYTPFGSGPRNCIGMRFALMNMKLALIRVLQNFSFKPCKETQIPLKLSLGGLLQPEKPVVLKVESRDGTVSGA
# Chain of Cytochrome P450 2E1 (P05181 whole entry): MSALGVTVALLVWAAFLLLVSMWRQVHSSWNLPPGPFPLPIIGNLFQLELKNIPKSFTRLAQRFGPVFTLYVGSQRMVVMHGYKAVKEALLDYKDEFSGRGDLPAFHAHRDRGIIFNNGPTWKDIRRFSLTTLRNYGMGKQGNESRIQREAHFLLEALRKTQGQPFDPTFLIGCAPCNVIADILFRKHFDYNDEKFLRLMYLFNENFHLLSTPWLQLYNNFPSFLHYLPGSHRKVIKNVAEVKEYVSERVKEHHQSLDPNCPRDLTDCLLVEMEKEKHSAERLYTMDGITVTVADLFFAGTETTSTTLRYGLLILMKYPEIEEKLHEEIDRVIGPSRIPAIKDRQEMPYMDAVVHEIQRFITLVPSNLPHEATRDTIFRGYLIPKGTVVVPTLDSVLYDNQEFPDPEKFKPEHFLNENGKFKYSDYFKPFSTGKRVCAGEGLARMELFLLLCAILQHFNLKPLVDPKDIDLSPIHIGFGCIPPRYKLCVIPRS
# Chain of Voltage-gated inwardly rectifying potassium channel KCNH2 (Q12809 whole entry): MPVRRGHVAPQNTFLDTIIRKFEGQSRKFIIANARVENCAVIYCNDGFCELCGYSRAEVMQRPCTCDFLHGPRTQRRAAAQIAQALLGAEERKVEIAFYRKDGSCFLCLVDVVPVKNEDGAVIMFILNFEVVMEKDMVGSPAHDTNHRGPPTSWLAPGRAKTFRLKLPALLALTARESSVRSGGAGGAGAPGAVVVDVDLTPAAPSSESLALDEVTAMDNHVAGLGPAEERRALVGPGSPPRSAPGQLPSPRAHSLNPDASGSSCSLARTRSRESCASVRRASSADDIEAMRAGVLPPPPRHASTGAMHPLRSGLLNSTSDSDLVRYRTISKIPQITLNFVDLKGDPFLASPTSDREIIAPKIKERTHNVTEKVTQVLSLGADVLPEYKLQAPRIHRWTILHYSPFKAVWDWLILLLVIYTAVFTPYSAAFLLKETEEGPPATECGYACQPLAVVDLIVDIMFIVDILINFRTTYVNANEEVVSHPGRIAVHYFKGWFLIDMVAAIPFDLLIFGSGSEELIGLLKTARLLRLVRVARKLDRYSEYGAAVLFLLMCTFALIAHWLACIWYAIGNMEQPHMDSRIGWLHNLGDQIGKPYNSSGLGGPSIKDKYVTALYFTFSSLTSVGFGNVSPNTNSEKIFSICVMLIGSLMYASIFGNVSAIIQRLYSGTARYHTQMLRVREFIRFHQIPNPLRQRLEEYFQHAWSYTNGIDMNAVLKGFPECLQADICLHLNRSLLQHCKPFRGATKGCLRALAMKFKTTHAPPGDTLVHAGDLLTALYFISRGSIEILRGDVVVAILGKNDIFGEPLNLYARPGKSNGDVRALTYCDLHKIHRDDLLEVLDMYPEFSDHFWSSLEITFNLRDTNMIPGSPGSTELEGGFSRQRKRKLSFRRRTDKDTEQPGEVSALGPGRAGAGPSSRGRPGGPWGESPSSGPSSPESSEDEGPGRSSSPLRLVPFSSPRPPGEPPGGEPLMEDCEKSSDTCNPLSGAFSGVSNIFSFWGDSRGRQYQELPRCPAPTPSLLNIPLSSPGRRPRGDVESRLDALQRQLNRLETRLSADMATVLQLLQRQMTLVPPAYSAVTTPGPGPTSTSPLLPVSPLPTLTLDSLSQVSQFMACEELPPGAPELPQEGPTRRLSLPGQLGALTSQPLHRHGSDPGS
smiles,measurement,setting,value
Cl.Cl.O=C(CN1CCOCC1)Nc1ccc(OC2CCN(C3CCC3)CC2)cc1,clearance,[1],63 mL/min/kg
same,remaining at 0.5 h,[2],37%
same,fraction unbound at 1 µM,[3],0.7
same,Activity,Bone marrow cell,Non-Toxic
same,Papp A→B at 10 µM,[4],30.8 ×10⁻⁶ cm/s
same,logP,[5],2.2
same,logD,[6],0.4
same,pKa,[7],8.5
same,IC50,Cytochrome P450 2E1,> 10 µM
same,fraction unbound at 1 µM,[8],0.52
same,Activity,[9],Non-Toxic
same,Activity,Rattus norvegicus [10],Active
same,Occ,Rattus norvegicus [11],50%
same,Activity,[12],Non-Toxic
same,bioavailability,[13],83%
same,Activity,Rattus norvegicus [14],Active
same,fraction unbound at 1 µM,[15],0.57
same,IC50,Cytochrome P450 3A4,> 45 µM
same,Activity,Rattus norvegicus [16],Non-Toxic
same,IC50,Cytochrome P450 2A6,> 45 µM
same,Activity,[17],Non-Toxic
same,Kp,[18],0.93
same,Activity,[19],Non-Toxic
same,Activity,[20],Non-Toxic
same,IC50,[21],> 10 µM
same,Activity,[22],Non-Toxic
same,remaining at 0.5 h,[23],< 5%
same,AUC(0-t) at 24 h,[24],626 ng·h/mL
same,Papp B→A at 10 µM,[25],30.8 ×10⁻⁶ cm/s
same,fraction unbound at 1 µM,[26],0.37
same,ED50,Rattus norvegicus [27],0.24 mg/kg
same,ED80,Rattus norvegicus [27],3.05 mg/kg
same,Occ,Rattus norvegicus [27],Dose-dependent effect
same,solubility,[28],730 mg/mL

# Source: ChEMBL document CHEMBL4368912, “Discovery and Development of N-[4-(1-Cyclobutylpiperidin-4-yloxy)phenyl]-2-(morpholin-4-yl)acetamide Dihydrochloride (SUVN-G3031): A Novel, Potent, Selective, and Orally Active Histamine H3 Receptor Inverse Agonist with Robust Wake-Promoting Activity” (J Med Chem, 2019)
